Results taken from ChEMBL document CHEMBL1156706, “Structure-activity relationships of novel heteroaryl-acrylonitriles as cytotoxic and antibacterial agents” (Eur J Med Chem, 2008).
Converted amounts (≈) assume the structure as drawn.

What was measured:
RT-4 = experiment: Cytotoxicity against human RT4 cells after 96 hrs by microtiter assay; assay type: functional, cell-based; settings: RT-4, 96 h
In short: (§1)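 DSMZ cell lines in RPMI 1640 with 10% FCS. DMF stocks diluted 1000-fold into medium. Continuous exposure 96 h at 37 °C, 5% CO2. Adherent cells stained with crystal violet. IC50 (50% growth inhibition vs untreated control) obtained by least-squares fitting of dose–response curves, averaging 2–5 independent determinations.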

[1] = Cytotoxicity against human KYSE520 cells after 96 hrs by microtiter assay; assay type: functional, cell-based; settings: KYSE-520, 96 h; in short: as §1
Enterococcus hirae = experiment: Antibacterial activity against Enterococcus hirae NCTC 10541 after 24 hrs; assay type: functional, organism-based; settings: NCTC 10541, 24 h
In short: (§2)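 Overnight culture diluted in Mueller–Hinton broth to 10^5 CFU/ml. Compounds dissolved in DMSO and diluted twofold in broth over 0.24–62.5 […]. Tubes inoculated and incubated 24 h at 37 °C. MIC taken as the lowest concentration with no visible growth. Clear tubes were subcultured onto Mueller–Hinton agar, and MBC was taken as the minimal concentration killing the organisms after 24 h.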

RT-112 = experiment: Cytotoxicity against human RT112 cells after 96 hrs by microtiter assay; assay type: functional, cell-based; settings: RT-112, 96 h; in short: as §1
MCF7 = experiment: Cytotoxicity against human MCF7 cells after 96 hrs by microtiter assay; assay type: functional, cell-based; settings: MCF7, 96 h; in short: as §1
[2] = Cytotoxicity against human LCLC-103H cells after 96 hrs by microtiter assay; assay type: functional, cell-based; in short: as §1
A-427 = experiment: Cytotoxicity against human A427 cells after 96 hrs by microtiter assay; assay type: functional, cell-based; settings: A-427, 96 h; in short: as §1
5637 = experiment: Cytotoxicity against human 5637 cells after 96 hrs by microtiter assay; assay type: functional, cell-based; settings: Homo sapiens, 5637, 96 h; in short: as §1
Staphylococcus aureus = experiment: Antibacterial activity against Staphylococcus aureus NCTC 4163 after 24 hrs; assay type: functional, organism-based; settings: NCTC 4163, 24 h; in short: as §2
YAPC = experiment: Cytotoxicity against human YAPC cells after 96 hrs by microtiter assay; assay type: functional, cell-based; in short: as §1
DAN-G = experiment: Cytotoxicity against human DAN-G cells after 96 hrs by microtiter assay; assay type: functional, cell-based; in short: as §1
[3] = Cytotoxicity against human KYSE70 cells after 96 hrs by microtiter assay; assay type: functional, cell-based; settings: KYSE-70, 96 h; in short: as §1
KYSE-510 = experiment: Cytotoxicity against human KYSE510 cells after 96 hrs by microtiter assay; assay type: functional, cell-based; settings: KYSE-510, 96 h; in short: as §1
SISO = experiment: Cytotoxicity against human SISO cells after 96 hrs by microtiter assay; assay type: functional, cell-based; in short: as §1
[4] = system: Staphylococcus epidermidis; experiment: Antibacterial activity against Staphylococcus epidermis NCTC 14990 after 24 hrs; assay type: functional, organism-based; settings: NCTC 14990, 24 h; in short: as §2
[5] = Aqueous solubility in phosphate buffered saline at pH 7.4 after 24 hrs; assay type: physicochemical
In short: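 Solid added in excess to Dulbecco's PBS, pH 7.4, and stirred in the dark 24 h at room temperature. Suspension filtered through a 0.22 filter. Filtrate absorbance read at each compound's λmax, and dissolved concentration calculated from the extinction coefficient at that wavelength.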

Compound	IC50 (RT-4) [µM]	IC50 [1] [µM]	MIC (Enterococcus hirae) [µM]	IC50 (RT-112) [µM]	IC50 (MCF7) [µM]	IC50 [2] [µM]	IC50 (A-427) [µM]	IC50 5637 [µM]	MIC (Staphylococcus aureus) [µM]	IC50 (YAPC) [µM]	IC50 (DAN-G) [µM]	IC50 [3] [µM]	IC50 (KYSE-510) [µM]	IC50 (SISO) [µM]	MIC [4] [µM]	solubility at 24 h [5] [µM]
N#C/C(=C\c1ccccn1)c1nc2ccccc2[nH]1	2.68	10.5	> 215	4.73	8.14	7.42	2.84	2.28	> 215	6.58	3.67	6.82	3.67	1.91	215 (≈ 52.9 µg/mL)	–
O=C(Cn1cnc2ccccc21)NC(O)c1ccc([N+](=O)[O-])s1 (stereo unspecified)	2.96	24.2	–	13.7	13.1	7.46	228	33.7	–	22.4	9.6	57.4	140	11.7	–	–
N#C/C(=C\c1ccc([N+](=O)[O-])s1)c1nc2cccnc2[nH]1	0.33	0.32	210 (≈ 62.4 µg/mL)	0.62	0.2	0.11	0.11	0.17	6.4 (≈ 1.9 µg/mL)	0.3	0.62	0.38	0.74	0.53	3.2 (≈ 0.951 µg/mL)	0.5 (≈ 0.149 µg/mL)
N#C/C(=C\c1ccccn1)c1nc2ccccc2s1	9.69	9.18	–	8.19	4.34	7.8	6.05	6.65	–	8.27	6.47	7.28	13	5.69	–	2 (≈ 0.527 µg/mL)
N[C@@H](Cc1ccc(N(CCCl)CCCl)cc1)C(=O)O [MELPHALAN]	14.2	10.5	–	4.69	3.71	4	5.13	0.31	–	5.95	2.65	16.2	8.18	1	–	–
S=P(N1CC1)(N1CC1)N1CC1 [THIOTEPA]	18.3	6.44	–	3.4	3.23	6.97	1.58	2	–	2.66	1.66	5.4	4.31	1.4	–	–
N#C/C(=C\c1ccncc1)c1nc2ccccc2[nH]1	40.1	> 40	–	30.7	> 40	19.7	26.2	31.2	–	> 40	> 40	37.1	> 40	> 40	–	–
O=C1CN(/N=C/c2ccc([N+](=O)[O-])o2)C(=O)N1 [NITROFURANTOIN]	7	–	–	–	4.44	2.34	1.86	21.3	–	–	6.74	22.8	29	7.27	–	–
COc1ccc(/C=C(\C#N)c2nc3ccccc3[nH]2)s1	21.2	20.5	–	14.7	13.2	5.24	7.19	31.9	–	> 40	13.8	12.2	12	36.8	–	–
N#C/C(=C\c1ccc([N+](=O)[O-])cc1)n1cnc2ccccc21	2.56	1.92	–	2.2	2.47	1.71	1.7	2.2	–	2.43	1.53	2.63	2.41	4.34	–	–
N#C/C(=C\c1cccc([N+](=O)[O-])c1)n1cnc2ccccc21	4.02	2.3	–	4.16	2.61	3.48	2.86	4.01	–	3.39	2.26	4.06	3.09	6.57	–	–
N#C/C(=C\c1ccc([N+](=O)[O-])o1)c1nc2cccnc2[nH]1	1.76	1.58	–	1.11	1.39	0.41	0.75	1.08	–	1.02	1.81	1.33	5.46	0.72	–	1.4 (≈ 0.394 µg/mL)
N#C/C(=C\c1csc(Br)c1)c1nc2ccccc2[nH]1	> 40	> 40	–	> 40	> 40	22.8	> 40	> 40	–	> 40	> 40	> 40	> 40	> 40	–	–
O=C(Cn1cnc2ccccc21)NC(O)c1ccc([N+](=O)[O-])o1 (stereo unspecified)	31.2	5.14	–	3.9	5.37	1.78	5.9	5.91	–	5.66	4.18	5.57	9.49	3.22	–	–
N#C/C(=C\c1ccccn1)c1nc2ccccc2o1	> 20	–	–	–	–	> 20	–	> 20	–	–	–	–	–	–	–	23 (≈ 5.69 µg/mL)
Cc1cc2nc(/C(C#N)=C/c3ccc([N+](=O)[O-])s3)[nH]c2cc1C	0.14	0.06	–	0.12	0.13	0.03	0.02	0.05	–	0.04	0.2	0.05	0.12	0.1	–	–
N#C/C(=C\c1ccc([N+](=O)[O-])o1)c1nc2ccccc2s1	4.3	2	> 210	1.78	3.33	1.47	1.21	2.37	> 210	2.25	3.84	2.38	5.44	2.5	> 210	0.7 (≈ 0.208 µg/mL)
N#C/C(=C\c1ccc([N+](=O)[O-])o1)c1nc2ccccc2o1	3.98	1.68	> 222	1.41	2.87	1.33	1.13	1.65	111 (≈ 31.2 µg/mL)	2.86	3	2.91	7	2.86	111 (≈ 31.2 µg/mL)	< 0.1
N#C/C(=C\c1ccsc1)c1nc2ccccc2[nH]1	7.82	14.6	–	13.3	14.4	3.75	6.39	14.1	–	28.9	15.7	16	23	23.8	–	–
N#C/C(=C\c1ccc([N+](=O)[O-])s1)c1nc2ccccc2o1	6.57	2.76	> 210	3.88	5.69	12.1	2.33	3.91	210 (≈ 62.4 µg/mL)	1.7	12.6	5.3	22.6	14.1	210 (≈ 62.4 µg/mL)	< 0.1
N#C/C(=C\c1ccccn1)c1nc2cccnc2[nH]1	10	7.98	–	8.18	8.28	7.37	5.15	3.9	–	8.89	7.97	8.14	13.9	5.53	–	28 (≈ 6.92 µg/mL)
N#C/C(=C\c1ccc([N+](=O)[O-])s1)c1nc2ccccc2s1	0.92	0.46	> 200	0.75	0.83	0.88	0.38	0.62	12 (≈ 3.76 µg/mL)	0.42	0.72	0.51	0.93	0.64	12 (≈ 3.76 µg/mL)	< 0.1
N#C/C(=C\c1cccnc1)c1nc2ccccc2[nH]1	3.47	5.13	–	3.5	3.15	1.97	3.29	1.79	–	4.92	3.27	4.25	3.92	3.02	–	–
